Reference: article PMC6468299 (Nucleic Acids Research, 2019)
Marks after values point to notes of the source that are not given here.

What was measured:
[1] = molecular target: T1, human mitochondrial DNA polymerase γ (Pol-γ exo-mutant) (Homo sapiens, UniProt P54098, D198A/E200A); assay: Pol-γ primer extension; type: biochemical
T1 sequence (P54098 26-1239 D198A/E200A limits assumed): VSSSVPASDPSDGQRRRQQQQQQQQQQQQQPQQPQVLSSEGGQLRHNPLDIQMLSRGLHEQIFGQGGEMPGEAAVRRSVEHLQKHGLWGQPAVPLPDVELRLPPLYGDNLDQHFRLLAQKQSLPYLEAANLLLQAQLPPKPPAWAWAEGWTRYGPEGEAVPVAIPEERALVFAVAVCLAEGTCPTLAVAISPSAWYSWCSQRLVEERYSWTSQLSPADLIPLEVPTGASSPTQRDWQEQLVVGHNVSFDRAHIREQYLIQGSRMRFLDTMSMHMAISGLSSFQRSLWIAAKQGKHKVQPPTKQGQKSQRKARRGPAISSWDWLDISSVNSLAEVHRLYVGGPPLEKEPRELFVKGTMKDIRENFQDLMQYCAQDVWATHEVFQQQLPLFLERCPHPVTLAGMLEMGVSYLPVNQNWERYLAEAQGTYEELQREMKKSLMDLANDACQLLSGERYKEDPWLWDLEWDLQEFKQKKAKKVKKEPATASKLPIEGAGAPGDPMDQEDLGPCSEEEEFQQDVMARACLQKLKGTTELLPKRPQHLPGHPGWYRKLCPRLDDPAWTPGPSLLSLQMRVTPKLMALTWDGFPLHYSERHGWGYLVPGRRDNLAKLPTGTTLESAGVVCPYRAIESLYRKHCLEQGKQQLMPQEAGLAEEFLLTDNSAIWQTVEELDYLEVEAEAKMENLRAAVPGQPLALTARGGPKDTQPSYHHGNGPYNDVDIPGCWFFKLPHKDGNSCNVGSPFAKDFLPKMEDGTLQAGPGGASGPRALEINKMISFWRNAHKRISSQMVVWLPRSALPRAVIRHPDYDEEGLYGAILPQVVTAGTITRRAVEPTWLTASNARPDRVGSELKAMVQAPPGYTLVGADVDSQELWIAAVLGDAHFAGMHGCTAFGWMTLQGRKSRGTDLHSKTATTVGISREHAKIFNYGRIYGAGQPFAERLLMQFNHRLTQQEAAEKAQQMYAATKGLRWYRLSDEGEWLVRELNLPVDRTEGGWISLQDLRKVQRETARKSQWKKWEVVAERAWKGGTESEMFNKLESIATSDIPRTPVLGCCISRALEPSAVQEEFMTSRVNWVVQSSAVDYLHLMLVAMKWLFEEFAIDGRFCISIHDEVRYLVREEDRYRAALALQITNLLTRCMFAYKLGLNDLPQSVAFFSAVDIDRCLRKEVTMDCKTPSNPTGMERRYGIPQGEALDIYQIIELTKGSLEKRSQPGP
Procedure, shortened: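 Exonuclease-deficient human Pol-γ (40 units) was used with 100 nM DNA template and 100 nM Atto-425-labelled 14-mer DNA primer. Substrate was 1 mM dNTP or 2′-F-NTP, or mixtures 100:1 to 1:100 (1:1 both 1 mM). Products were separated by fluorescence IEX-HPLC (ex 436/em 485 nm) at pH 11. Products under 1.0% peak area were called not detected.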

DNA polymerase α (Pol-α) = molecular target: T2, DNA polymerase α (Pol-α) (Homo sapiens, UniProt P09884); assay: DNA polymerase inhibition assay, Pol-α; type: biochemical; details: Pol-α; 1 h, 3H-dTTP incorporation
T2 sequence (P09884 1-1462): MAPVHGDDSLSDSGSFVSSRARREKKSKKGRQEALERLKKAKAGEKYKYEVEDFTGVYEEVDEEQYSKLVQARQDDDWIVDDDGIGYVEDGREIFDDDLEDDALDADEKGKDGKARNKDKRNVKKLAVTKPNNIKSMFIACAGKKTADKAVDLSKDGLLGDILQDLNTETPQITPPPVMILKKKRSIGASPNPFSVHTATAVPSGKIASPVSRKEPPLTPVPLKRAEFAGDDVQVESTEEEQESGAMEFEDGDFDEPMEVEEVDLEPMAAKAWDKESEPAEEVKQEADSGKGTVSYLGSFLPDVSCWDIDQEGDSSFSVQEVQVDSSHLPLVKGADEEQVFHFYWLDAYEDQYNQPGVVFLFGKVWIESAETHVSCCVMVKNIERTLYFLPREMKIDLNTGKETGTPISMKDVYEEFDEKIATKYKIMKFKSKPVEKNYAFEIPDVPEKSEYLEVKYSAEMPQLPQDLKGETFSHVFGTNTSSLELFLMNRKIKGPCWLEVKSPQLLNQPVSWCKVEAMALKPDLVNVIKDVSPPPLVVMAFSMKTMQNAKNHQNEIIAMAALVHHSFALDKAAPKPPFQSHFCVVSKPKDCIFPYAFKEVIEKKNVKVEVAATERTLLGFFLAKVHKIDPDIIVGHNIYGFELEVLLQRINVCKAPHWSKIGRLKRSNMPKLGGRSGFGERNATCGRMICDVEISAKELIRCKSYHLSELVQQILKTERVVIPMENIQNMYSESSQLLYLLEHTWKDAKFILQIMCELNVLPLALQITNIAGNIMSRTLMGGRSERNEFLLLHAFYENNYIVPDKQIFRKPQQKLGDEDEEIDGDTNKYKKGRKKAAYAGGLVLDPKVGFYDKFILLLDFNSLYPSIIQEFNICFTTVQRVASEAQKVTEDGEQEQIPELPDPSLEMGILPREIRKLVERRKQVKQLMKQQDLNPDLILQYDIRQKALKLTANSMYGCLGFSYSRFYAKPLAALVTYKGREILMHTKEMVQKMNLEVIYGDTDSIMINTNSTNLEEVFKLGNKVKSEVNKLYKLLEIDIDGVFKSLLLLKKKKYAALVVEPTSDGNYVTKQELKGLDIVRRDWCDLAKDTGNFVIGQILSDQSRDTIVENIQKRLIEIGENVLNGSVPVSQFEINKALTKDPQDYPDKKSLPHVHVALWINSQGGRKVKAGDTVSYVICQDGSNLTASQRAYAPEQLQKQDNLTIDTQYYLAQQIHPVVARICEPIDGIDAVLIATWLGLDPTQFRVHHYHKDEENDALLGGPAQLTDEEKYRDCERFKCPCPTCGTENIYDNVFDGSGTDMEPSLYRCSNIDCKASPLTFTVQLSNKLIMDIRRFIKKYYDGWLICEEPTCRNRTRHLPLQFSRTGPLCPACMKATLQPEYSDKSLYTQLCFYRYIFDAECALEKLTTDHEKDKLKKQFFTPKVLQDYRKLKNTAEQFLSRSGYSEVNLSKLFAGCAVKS

Row | Compound | % 2′-F product ([1]; F only) | % Native product ([1]; Native only (no 2′-F-NTP)) | % Native product ([1]; Native:F ratio 1:1) | % 2′-F product ([1]; Native:F ratio 1:100) | IC50 (DNA polymerase α (Pol-α)) | IC90 (DNA polymerase α (Pol-α)) | % Native product ([1]; Native:F ratio 1:10) | % Native product ([1]; Native:F ratio 1:100) | % 2′-F product ([1]; Native:F ratio 1:1) | % 2′-F product ([1]; Native:F ratio 1:10)
1 | O=c1[nH]c(=O)n([C@@H]2O[C@H](COP(=O)(O)OP(=O)(O)OP(=O)(O)O)[C@@H](O)[C@@H]2F)cc1I [FIAU-TP, fialuridine triphosphate, reference compound] | 94.4^a % | 98.3^a % | 91.7^b % | 82.7^b % | 0.27 µM | 13.7 µM | – | – | 4.5^b % | 44.0^b %
2 | O=c1ccn([C@@H]2O[C@H](COP(=O)(O)OP(=O)(O)OP(=O)(O)O)[C@@H](O)[C@H]2F)c(=O)[nH]1 [2′-F-UTP] | 87.3^a % | 83.3^a % | 83.8^a % | 7.6^b % | > 200 µM | > 200 µM | 90.0^b % | 80.1^b % | ND (not detected (integration peak area <1.0%)) | 2.9^b %
3 | Nc1ccn([C@@H]2O[C@H](COP(=O)(O)OP(=O)(O)OP(=O)(O)O)[C@@H](O)[C@H]2F)c(=O)n1 [2′-F-CTP] | 94.0^a % | 97.3^a % | 96.2^a % | 30.9^b % | > 200 µM | > 200 µM | 90.6^b % | 64.5^b % | ND (not detected (integration peak area <1.0%)) | 4.4^b %

Continued, in another order:

Row | % 2′-F product ([1]; F only) | % Native product ([1]; Native only (no 2′-F-NTP)) | % Native product ([1]; Native:F ratio 1:1) | % 2′-F product ([1]; Native:F ratio 1:100) | IC50 (DNA polymerase α (Pol-α)) | IC90 (DNA polymerase α (Pol-α)) | % Native product ([1]; Native:F ratio 1:10) | % Native product ([1]; Native:F ratio 1:100) | Compound | % 2′-F product ([1]; Native:F ratio 1:1) | % 2′-F product ([1]; Native:F ratio 1:10)
4 | 94.2^a % | 95.9^a % | 96.3^a % | 17.6^b % | > 200 µM | > 200 µM | 97.1^a % | 79.8^b % | Nc1ncnc2c1ncn2[C@@H]1O[C@H](COP(=O)(O)OP(=O)(O)OP(=O)(O)O)[C@@H](O)[C@H]1F [2′-F-ATP] | ND (not detected (integration peak area <1.0%)) | ND (not detected (integration peak area <1.0%))
5 | 73.9^a % | 89.2^a % | 85.0^a % | 23.7^b % | > 200 µM | > 200 µM | 88.9^a % | 56.0^b % | Nc1nc2c(ncn2[C@@H]2O[C@H](COP(=O)(O)OP(=O)(O)OP(=O)(O)O)[C@@H](O)[C@H]2F)c(=O)[nH]1 [2′-F-GTP] | ND (not detected (integration peak area <1.0%)) | ND (not detected (integration peak area <1.0%))
